SMILES strings stand for the structures. Calls of active or inactive are those of the source.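 The calls were made as follows: active = half-maximal effective dose for blocking growth of human endothelial cells at most 100 µM; inactive = the rest.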 A value given as a limit tells only on which side of the number the result lay.

The test concerns HUVEC proliferation, viability ATP luminescence. Briefly: growth suppression of umbilical vein endothelial cells – cell-based, HUVEC, ATP luminescence, dose response (AID 822).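 Also: cells exposed to compound for 72 h before the ATP read.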 Put shortly:
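Material – HUVEC · Amount – 1250 HUVEC cells seeded per well · Medium – EBM plus 2% FBS · Dosing – dose series 0.039 to 20 µM, DMSO 0.2% · Times – 72 h exposure, 37 °C · Detection – ATP luminescence · Read-out basis – % viability and fitted EC50 · Format – collagen-coated plates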
In the case of `CC1=CC(C)(C)N2C(=O)C3(C(C#N)=C(N)Oc4cc(O)ccc43)c3c(C)c(C)cc1c32` (configuration not stated), the EC50 is 6.14 µM. The value for `COc1ccc2c(c1)c1nc3ccccc3nc1n2CC(=O)OC(C)C` was 11.3 µM.

Take `COc1ccc2nc3oc(C(=O)N4CCN(c5ccccc5F)CC4)cc3cc2c1`: the EC50 is 15.5 µM. The value for `Cc1oc(-c2ccccc2F)nc1CN1CCC(C(=O)NCCC2=CCCCC2)CC1` was 12.4 µM; that for `CN1CCN(S(=O)(=O)c2ccc(NC(=O)Nc3cccc(Cl)c3)cc2)CC1` was 6.85 µM. As for `CCCc1ccc(Oc2c(-c3ccc(O)c(C)c3O)n[nH]c2C)cc1`, the EC50 is 9.55 µM. For the compound `Cc1cccc(C)c1OCC(=O)N=Nc1c(O)[nH]c2ccc(Br)cc12`, the EC50 was 7.15 µM.

In the case of `COc1ccc2cc3cc(C(=O)Nc4ccc5c(c4)OCCO5)oc3nc2c1`, the half-maximal effective concentration (EC50) was 11.7 µM. The value for `Cc1cccnc1Nc1nc(-c2ccc(O)cc2O)cs1` was 10.3 µM. The value for `Cc1ccc(C)n1NC(=O)c1ccccc1O` was > 10 µM (inactive). As for `Fc1ccc2c(Cl)c(-c3nnc(-c4cccs4)o3)sc2c1`, the EC50 is 8.06 µM. The value for `Cc1c(CCOC(=O)C2C3CC4CC(C3)CC2C4)sc[n+]1CC(=O)c1ccc(Br)cc1` (configuration not stated) was 11.4 µM. The value for `O/N=C1\CC/C(=N\O)c2nn(-c3ccccc3Cl)nc21` was > 10 µM (inactive); that for `CCCCC[n+]1ccn(C2=C([O-])c3ccccc3C(=O)/C2=N\S(=O)(=O)c2ccccc2)c1` was 6.1 µM.

With `CCOC(=O)Cc1c(C)nc2c(-c3cccc(Br)c3)c[nH]n2c1=O`, the EC50 was 3.01 µM. The figure for `Cc1nn(Cc2ccc(Cl)c(Cl)c2)c(C)c1NC(=O)c1cc(-c2ccc3c(c2)OCO3)on1` is 1.35 µM. The figure for `CCCCn1c(SCC(=O)Nc2cc(NC(=O)c3ccco3)ccc2C)nc2ccccc2c1=O` is 12.2 µM. As to `CCOC(=O)c1c(NC(=O)CSc2nc(C)cc(C)c2C#N)sc(C(C)=O)c1C`, the EC50 is 4.87 µM.

Turning to `Oc1c(C(Nc2ccccn2)c2ccccn2)ccc2cccnc12` (configuration not stated), the concentration for a half-maximal effect (EC50) was 17.8 µM. The figure for `CC1(C)Cc2c(C#N)c(N3CCN(C(=O)c4ccco4)CC3)nc(Cc3ccccc3)c2CO1` is 7.74 µM; for `Cc1ccc(C)c(N2CCN(CCCNC(=O)Cn3cc4c(n3)CCCCC4)CC2)c1` it is 10.9 µM. The figure for `CCCCc1ccc(Nc2nc(CCC)cc(=O)[nH]2)cc1` is 9.15 µM; for `CCOC(=O)C(C(C)=O)c1c(Br)c(O)c(O)c2c(C(=O)c3ccc(C)cc3)coc12` (configuration not stated) it is 7.17 µM; for `Cc1ccccc1CS(=O)(=O)c1nnc([C@H](CC(C)C)NC(=O)OC(C)(C)C)o1` it is 12 µM. The figure for `Cc1ccc(S(=O)(=O)c2c(C)nn(C(C)(C)C)c2OC(=O)c2ccc(Br)o2)cc1` is 4.57 µM; for `COc1ccc(Cl)c(N2CCN(CCCNC(=O)Nc3ccc(C)cc3)CC2)c1` it is 12.3 µM. With `CCCCCCc1cc2cc(-c3nnc(-c4ccccc4)o3)c(=O)oc2cc1O`, the EC50 was 3.5 µM.

`Cc1cc(N2CCCCC2)nc2ccc(NC(=O)c3ccc(Br)o3)cc12`: the EC50 is 17.2 µM. For the compound `COc1cccc(C(=O)CSc2nnc(-c3cc(OC)cc(OC)c3)o2)c1`, the EC50 is 18.2 µM.

Turning to `O=C(Nc1cccc(-c2nnc(-c3ccccc3)o2)c1)c1ccc(Br)o1`, the EC50 is 9.92 µM. The value for `Cc1ccc2[nH]c3c(N4CCN(Cc5ccccc5)CC4)ncnc3c2c1` was 8.08 µM. The figure for `COc1ccc(-c2nnc(Nc3nc4c(OC)cccc4s3)o2)cc1` is 4.41 µM; for `Cc1coc2c(O)cc3c(c12)OC1(N2CCCCC2)C(=O)NCCCC31` (configuration not stated) it is 7.41 µM. Regarding `O=S(=O)(CCN(CCS(=O)(=O)C(F)(F)F)CC1CCCO1)C(F)(F)F` (configuration not stated), the concentration for a half-maximal effect (EC50) is 12.5 µM. The figure for `Cc1cc(S(=O)(=O)N2CCN(Cc3ccc4c(c3)OCO4)CC2)cc(C)c1N1CCCC1=O` is 18.3 µM; for `CCOc1cc(/C=N\NC(=O)Cn2nc([N+](=O)[O-])cc2C)ccc1OCc1cccc2ccccc12` it is 20.7 µM.

Take `Cc1ccc(C2(C(F)(F)F)N=C3Sc4cc(C)cc(C)c4N3C(=O)N2)cc1` (configuration not stated): the EC50 is 11 µM. The figure for `CN1CCN(c2nc3ccccc3nc2C(C#N)C(=O)OC2CCCCC2)CC1` (configuration not stated) is 3.87 µM; for `CC(=O)Nc1ccc(S(=O)(=O)NC2=C(N3CCN(Cc4ccccc4)CC3)C(=O)c3ccccc3C2=O)cc1` it is 6.68 µM; for `CC(Nc1nc(N2CCCC2)nc2ccccc12)c1ccccc1` (configuration not stated) it is 5.19 µM. The value for `COc1ccc(-n2nc(C(=O)NCc3ccco3)c3c4ccccc4n(C)c3c2=O)cc1Cl` was 19.7 µM; that for `Cc1cc(C)c2oc(-c3cccc(NC(=O)c4ccc(F)cc4)c3)nc2c1` was 19.3 µM; that for `Cc1cc(NC(=O)CSc2nc3c(sc4ccccc43)c(=O)n2CCCN2CCOCC2)n[nH]1` was 18.2 µM. The value for `CCCc1cc(C(=O)Cc2ccc(F)cc2)c(O)cc1O` was 10 µM; that for `COc1ccc(NC(=O)c2oc3ccccc3c2NC(=O)COc2ccccc2OC)c(OC)c1` was 2.8 µM; that for `CC(Nc1nc(N2CCN(S(C)(=O)=O)CC2)nc2ccccc12)c1ccccc1` (configuration not stated) was 9.04 µM. As to `O=C(OCC(=O)N1CCN(C(=O)c2ccco2)CC1)c1cc(-c2ccc(Cl)c(Cl)c2Cl)nc2ccccc12`, the EC50 is 4.16 µM. The figure for `CCOC(=O)c1ccccc1Nc1cn(C(C)=O)c2ccccc12` is 11.7 µM; for `COCc1cc(CN2CCCC2)c(O)c2ncccc12` it is > 10 µM (inactive); for `Cc1occc1-c1nnc(SCC(=O)NCc2cccs2)n1-c1ccc(F)cc1` it is 15.2 µM. `CCOC(=O)/C=C/S(=O)(=O)c1ccc(NC(C)=O)cc1`: the EC50 was 15.8 µM. The figure for `CC1(c2ccccc2)CC(C)(C)N2C(=O)C3(C(C#N)=C(N)Oc4cc(O)ccc43)c3cccc1c32` (configuration not stated) is 6.69 µM; for `FC(F)C(F)(F)C(F)(F)C(F)(F)c1cc(-c2ccccc2)n[nH]1` it is 8.28 µM; for `Cc1cccc(-c2nc(CN3CCCC(C(=O)NC4CCCCCC4)C3)c(C)o2)c1` (configuration not stated) it is 10.8 µM. The figure for `N#Cc1nc(-c2ccc(OCc3ccccc3Cl)cc2)oc1NCCCn1ccnc1` is 2.55 µM; for `COc1ccc(-c2cc(C#N)nc(N3CCNCC3)n2)cc1` it is 12.8 µM. The figure for `O=C(NCCC1=CCCCC1)C1CCN(Cc2cnn(-c3ccccc3)c2-n2cccc2)CC1` is 15.1 µM. On to `CN(c1ccccc1)S(=O)(=O)c1ccc(C(=O)Nc2nnc(-c3ccc(F)cc3)o2)cc1`, for which the EC50 was 1.74 µM. The figure for `Cc1ccc(-c2nnc(SCC(=O)Nc3ccccc3F)o2)cc1` is 19.2 µM; for `CCSc1nnc(NC(=O)c2ccccn2)s1` it is 1.81 µM; for `CC1CC(C)CN(S(=O)(=O)c2ccc(C(=O)Nc3nnc(-c4cccs4)o3)cc2)C1` (configuration not stated) it is 3.04 µM. Consider `N=c1c2c(-c3ccccc3)c(-c3ccccc3)n(Cc3ccco3)c2ncn1Cc1ccco1`, for which the EC50 was 1.82 µM. In the case of `O=c1[nH]c2ccccc2n1C1CCN(CCCC(c2ccc(F)cc2)c2ccc(F)cc2)CC1`, the EC50 was 2.71 µM.

For `Nc1c(S(=O)(=O)c2ccccc2)c2nc3ccccc3nc2n1/N=C/c1cccc(O)c1`, the EC50 was 6.06 µM.

With `N/C(Cc1ccc(Cl)cc1)=N\OC(=O)c1ccc2ccccc2c1`, the EC50 is 9.87 µM.

As for `COc1cc(OC)cc(C(=O)Nc2ccc(-c3nc4ccccc4o3)cc2)c1`, the concentration giving a half-maximal response (EC50) was 6.75 µM. The value for `CC1=NOC(=O)/C1=C/c1ccc(-c2ccc(Cl)cc2)o1` was 4.06 µM; that for `CC(=O)Nc1ccc(S(=O)(=O)NC2=C(N3CCN(c4ccc(F)cc4)CC3)C(=O)c3ccccc3C2=O)cc1` was 2.38 µM; that for `C/C(CC1CC2=C(CC1(C)C)C(C)(C)CCC2)=N\NC(N)=S` (configuration not stated) was 4.89 µM. On to `CC1=C(C(=O)OC2CCCCCCC2)C(c2cc3c(cc2Br)OCO3)CC(=O)N1` (configuration not stated), for which the EC50 is 6.99 µM.

For the compound `Cc1ccc(C(=O)Nc2ncc(Cc3ccccc3)s2)o1`, the concentration giving a half-maximal response (EC50) was 0.711 µM. The value for `O=C(Nc1nccs1)c1c(O)c2cccc3c2n(c1=O)CCC3` was 20.4 µM; that for `COC(=O)c1sccc1NC(=O)c1ccc2c(c1)OCO2` was 20.4 µM. For the compound `O=c1[nH]c2cc3c(cc2cc1C(c1nnnn1Cc1ccccc1)N1CCCCCC1)OCCO3` (configuration not stated), the EC50 is 13.1 µM.

With `CCC(CC)COC(=O)C(C#N)c1nc2ccccc2nc1N1CCN(CC)CC1` (configuration not stated), the concentration for a half-maximal effect (EC50) was 10.2 µM. The figure for `Cc1ccc(NC(=O)c2cc(NC(=O)c3ccco3)ccc2N2CCCCC2)cc1` is 17.9 µM; for `Cc1cc(C)c2oc(-c3ccc(Cl)c(NC(=O)c4ccc(C#N)cc4F)c3)nc2c1` it is 10.9 µM; for `CCCOc1ccc(-c2nc(C#N)c(NCCCn3ccnc3)o2)cc1` it is 11.3 µM.

`Clc1ccc(COC(Cn2ccnc2)c2ccc(Cl)cc2Cl)cc1` (configuration not stated): the EC50 was 6.31 µM. The figure for `O=C1C2=C(NC(=S)NC2c2ccc(Cl)cc2)NC(c2ccc(Cl)cc2)N1c1ccc(Cl)cc1` (configuration not stated) is 5.96 µM; for `COc1ccc(-c2nnc(NC(=O)c3ccc(S(=O)(=O)N4CCCc5ccccc54)cc3)o2)cc1` it is 2.96 µM. For `Cn1cc(/C=N/n2cnc3scc(-c4ccccc4)c3c2=O)c2ccccc21`, the EC50 was 4.94 µM. The figure for `c1ccc(-c2noc(-c3ccc4c(c3)OCO4)n2)nc1` is 2.47 µM. The value for `Cc1cc2nc(C3CCN(CC4COc5ccccc5O4)CC3)[nH]c2cc1C` (configuration not stated) was 19.8 µM; that for `Oc1c(I)cc(Cl)c2cccnc12` was 1.94 µM. The figure for `O=C1Nc2ccccc2/C1=C/C(=O)c1cccs1` is 7.52 µM; for `CCc1ccc(NC(=O)CCc2nc3cccnc3n2Cc2ccc(OC)cc2)cc1` it is 13.3 µM; for `CN1CCN(c2ccccc2NC(=O)c2ccc(OCc3ccccc3)cc2)CC1` it is 10.8 µM. For the compound `O=C(CN1CCCC1)Nc1ccc(-c2nc3cc(NC(=O)CN4CCCC4)ccc3o2)cc1`, the half-maximal effective concentration (EC50) is 18.9 µM.

Regarding `O=C(Nc1ccc2nn(-c3ccccc3)nc2c1)c1ccc2c(c1)OCCO2`, the EC50 was 20 µM.

On to `O=c1[nH]c(Nc2nc3ccccc3o2)nc2c1CCCC2`, for which the EC50 was 17.3 µM. The figure for `C=CCc1ccc(OCC(O)CN2CCC(Cc3ccccc3)CC2)c(OC)c1` (configuration not stated) is 9.81 µM.

As a reminder, the EC50 is the midpoint of the concentration-response curve.

The values above are taken from PubChem BioAssay AID822 (SRMLSC, 2007).
